We go through seven compounds from ChEMBL document CHEMBL1275365, “Synthetic analogues of the microtubule-stabilizing sponge alkaloid ceratamine A are more active than the natural product” (J Med Chem, 2010).

Values after ≈ are worked out from the molar mass of the structure shown. Active and inactive are the calls of the source. No cut-off for these calls is given here. Bounds are passed on as bounds.

Assay [1] deals with MCF7. The experiment in a line: Antimitotic activity in human MCF7mp53 cells assessed as induction of mitotic arrest after 20 hrs. It is filed as functional, cell-based. The note with it: MCF7, 20 h. The method, boiled down: (§1)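 MCF-7mp53 cells in 96-well plates, treated in triplicate with compound at 1-50 μg/mL for 20 h at 37 °C. Plates spun 50g, 2 min, to keep mitotic cells attached. Cells fixed/permeabilized (3.7% formaldehyde, 0.1% Triton X-100 in TBS), blocked with 1% BSA. Mitotic cells stained with TG-3 antibody plus fluorescent secondary, nuclei with Hoechst 33342. High-content imaging gave percentage of cells in mitosis.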

The subject of assay [2] is MCF7. The experiment in a line: Antimitotic activity in human MCF7mp53 cells assessed as cells arrested at mitotic stage at optimal concentration after 20 hrs. It is filed as functional. The method, boiled down: as §1
For assay [3], the system named is MCF7. The experiment in a line: Antimitotic activity in human MCF7mp53 cells assessed as induction of mitotic arrest at 50 ug/mL after 20 hrs. It is filed as functional, cell-based. In short, it runs like this: as §1

`CNc1nc2ccn(C)c(=O)c(Cc3cc(C)c(OC)c(C)c3)c-2n1`: the 50% inhibitory concentration (IC50) (in general, the concentration that gives 50% inhibition) with MCF7 [1] worked out at 3.5 µg/mL (≈ 10.3 µM). In the assay with MCF7 [2], the Activity was 67%.

Consider `CNc1nc2ccn(C)c(=O)c(Cc3ccc(OC)cc3)c-2n1` [DESBROMOCERATAMINE A], for which the IC50 in the assay on MCF7 [1] is more than 50 µg/mL. Moreover, the Activity in the assay with MCF7 [2] is recorded as 23%.

Turning to `CNc1nc2ccn(C)c(=O)c(C(O)c3cc(C)c(OC)c(C)c3)c-2n1` (stereo unspecified), in the assay on MCF7 [3], the result was inactive.

As to `COc1c(C)cc(/C=C2/C(=O)N(C)C=Cc3nc(N(C)C(=O)C(F)(F)F)n(C)c32)cc1C`, the result with MCF7 [3] was inactive.

`COc1c(C)cc(Cc2c3nc(N)nc-3ccn(C)c2=O)cc1C`: the outcome with MCF7 [3] was inactive.

For the compound `COc1c(C)cc(Cc2c3nc(N(C)C)nc-3ccn(C)c2=O)cc1C`, in the assay on MCF7 [1], the concentration for half-maximal inhibition (IC50) turned out to be 3 µg/mL (≈ 8.51 µM). Besides, the Activity in the assay with MCF7 [2] was 82%.

For `CNc1nc2ccn(C)c(=O)c(Cc3cc(Br)c(OC)c(Br)c3)c-2n1` [CERATAMINE A], in the assay with MCF7 [1], the IC50 was 5 µg/mL (≈ 10.7 µM). In addition, the Activity in the assay with MCF7 [2] was 54%.
